Activity calls are given as the source filed them. The calls are words filed in the database; no cut-off is given here.

We go through 14 compounds from ChEMBL document CHEMBL5532683, “Design, Synthesis, and Bioevaluation of Transcriptional Enhanced Assocciated Domain (TEAD) PROTAC Degraders” (ACS Med Chem Lett, 2024).

For test [1], the system named is NCI-H226. Kind of test: Antiproliferative activity against human NCI-H226 cells incubated for 120 hrs by Celltiter-glo luminescent assay. In kind it is functional, cell-based. The following applies: NCI-H226, 120 h. In a few lines:
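5-day exposure of NF2-deficient NCI-H226 cells to compounds at a range of concentrations; IC50 taken as mean ± SEM of four independent replicates.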
On the technique in general: Cellular ATP, detected with luciferase, serves as a proxy for viable cell number.

Test [2] has as its target T1, Protein cereblon-TEAD (Homo sapiens) (UniProt P28347+Q96SW2+Q15561+Q15562+Q99594). Kind of test: Protac activity at CRBN/TEAD in human NCI-H226 cells at 1 to 10 uM incubated for 24 hrs by Western blot analysis. In kind it is cell-based. The following applies: dose 1-10 µM. An outline of the steps: (§1)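 NCI-H226 cells exposed 24 h to 0.1, 1 or 10 μM compound. TEAD detected with pan-TEAD antibody by Western blot and quantified as percent degradation. Mean ± SEM of three independent replicates.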
In general terms: A western blot detects proteins with antibodies after separation by electrophoresis.

Test [3] has as its target T1, Protein cereblon-TEAD (Homo sapiens). Kind of test: Protac activity at CRBN/TEAD in human NCI-H226 cells at 0.1 uM incubated for 24 hrs by Western blot analysis. In kind it is cell-based. An outline of the steps: as §1
Another test addresses Protein cereblon-TEAD. The test is described as follows: Protac activity at CRBN/TEAD in human NCI-H226 cells incubated for 24 hrs by Western blot analysis. In kind it is cell-based. An outline of the steps:
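NCI-H226 cells exposed 24 h to compound across a broad concentration range. Pan-TEAD Western blot quantified; DC50 (half-maximal degradation concentration) derived. Mean ± SEM of three independent replicates.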

Test [4] has as its system NCI-H226. The test is described as follows: Downregulation of IGFBP3 gene expression in human NCI-H226 cells incubated for 8 hrs by RT-qPCR analysis. In kind it is functional, cell-based. The following applies: dose 0.5-1 µM. In a few lines:
(§2)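 NCI-H226 cells exposed to 0.5 or 1 μM compound for 8 h. Transcript levels measured by qPCR. Mean ± SEM of three independent replicates.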
In general terms: In qPCR the cycle at which signal appears reflects the starting amount.

Test [5] addresses T1, Protein cereblon-TEAD (Homo sapiens). The test is described as follows: Protac activity at CRBN/TEAD in human NCI-H226 cells at 1 uM preincubated with BafA1 for 1 hr followed by compound addition and measured after 8 hrs by Western blot analysis. In kind it is cell-based. An outline of the steps:
(§3)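 Rescue design: NCI-H226 cells pretreated 1 h with BafA1, MG132, thalidomide or VT107, then cotreated 8 h with compound. Protein levels measured by Western blot.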

Test [6] addresses Protein cereblon/Transcriptional enhancer factor TEF-4 (Homo sapiens, UniProt Q96SW2+Q15562). Kind of test: Protac activity at CRBN (unknown origin) /Flag-tagged TEAD2 (unknown origin) transfected in HEK293T cells pretreated with cycloheximide for 2 hrs followed by compound addition and measured after 24 hrs by Western blot analysis. In kind it is cell-based. In a few lines:
(§4)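 293T cells transfected separately with Flag-TEAD1, -2, -3 or -4. Pretreated 2 h with 200 μg/mL cycloheximide, then 24 h with compound at a series of concentrations. Isoform detected by anti-Flag Western blot and quantified. DC50 or maximal degradation derived. Mean ± SEM of three independent replicates.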

Test [7] addresses T1, Protein cereblon-TEAD (Homo sapiens). Kind of test: Protac activity at CRBN/TEAD in human NCI-H226 cells at 1 uM incubated for 10 to 24 hrs by Western blot analysis. In kind it is cell-based. The following applies: time 10-24 hrs. An outline of the steps: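 Time course in NCI-H226 cells: 1 μM compound for 1 to 24 h, pan-TEAD Western blot quantified. Mean ± SEM of three independent replicates.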

Test [8] addresses Protein cereblon/Transcriptional enhancer factor TEF-5 (Homo sapiens) (UniProt Q96SW2+Q99594). The test is described as follows: Protac activity at CRBN (unknown origin) /Flag-tagged TEAD3 (unknown origin) transfected in HEK293T cells at 9.75 to 1000 nM pretreated with cycloheximide for 2 hrs followed by compound addition and measured after 24 hrs by Western blot analysis. In kind it is cell-based. The following applies: dose 9.75-1000 nM. In a few lines: as §4

Test [9] deals with NCI-H226. The test is described as follows: Upregulation of FBXO32 gene expression in human NCI-H226 cells incubated for 8 hrs by RT-qPCR analysis. In kind it is functional, cell-based. The following applies: dose 0.5-1 µM. In a few lines:
as §2

For test [10], the system named is NCI-H226. Kind of test: Downregulation of CYR61 gene expression in human NCI-H226 cells incubated for 8 hrs by RT-qPCR analysis. In kind it is functional, cell-based. The following applies: dose 0.5-1 µM. An outline of the steps: as §2
The target in test [11] is T1, Protein cereblon-TEAD (Homo sapiens). The test is described as follows: Protac activity at CRBN/TEAD in human NCI-H226 cells at 1 uM preincubated with thalidomide for 1 hr followed by compound addition and measured after 8 hrs by Western blot analysis. In kind it is cell-based. An outline of the steps:
as §3

In test [12] the test system is NCI-H226. The test is described as follows: Downregulation of CTGF gene expression in human NCI-H226 cells incubated for 8 hrs by RT-qPCR analysis. The following applies: dose 0.5-1 µM. In kind it is functional, cell-based. An outline of the steps: as §2
In a further test the test system is NCI-H2452. Kind of test: Antiproliferative activity against human NCI-H2452 cells incubated for 120 hrs by Celltiter-glo luminescent assay. In kind it is functional, cell-based. The following applies: NCI-H2452, 120 h. In a few lines:
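NCI-H2452 cells (wild-type NF2) exposed to compound over a concentration range; IC50 estimated from the dose-response.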

In test [13] the target is Protein cereblon/Transcriptional enhancer factor TEF-3 (Homo sapiens) (UniProt Q96SW2+Q15561). Kind of test: Protac activity at CRBN (unknown origin) /Flag-tagged TEAD4 (unknown origin) transfected in HEK293T cells at 9.75 to 1000 nM pretreated with cycloheximide for 2 hrs followed by compound addition and measured after 24 hrs by Western blot analysis. In kind it is cell-based. The following applies: dose 9.75-1000 nM. An outline of the steps: as §4
Protein cereblon/Transcriptional enhancer factor TEF-3 (Homo sapiens), sequence (Q15561 whole entry, looked up): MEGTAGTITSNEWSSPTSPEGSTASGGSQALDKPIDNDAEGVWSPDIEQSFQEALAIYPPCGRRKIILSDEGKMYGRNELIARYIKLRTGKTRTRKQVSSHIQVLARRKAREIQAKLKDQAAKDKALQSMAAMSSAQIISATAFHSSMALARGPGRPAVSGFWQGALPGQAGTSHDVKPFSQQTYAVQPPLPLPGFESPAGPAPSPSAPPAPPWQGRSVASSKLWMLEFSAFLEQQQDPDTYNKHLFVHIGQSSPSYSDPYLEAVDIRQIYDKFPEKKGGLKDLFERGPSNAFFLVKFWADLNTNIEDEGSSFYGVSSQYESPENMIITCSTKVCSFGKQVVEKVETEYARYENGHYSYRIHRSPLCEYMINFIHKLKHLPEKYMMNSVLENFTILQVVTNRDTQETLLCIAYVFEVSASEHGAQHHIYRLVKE
Protein cereblon/Transcriptional enhancer factor TEF-3 (Homo sapiens), sequence (Q96SW2 whole entry, looked up): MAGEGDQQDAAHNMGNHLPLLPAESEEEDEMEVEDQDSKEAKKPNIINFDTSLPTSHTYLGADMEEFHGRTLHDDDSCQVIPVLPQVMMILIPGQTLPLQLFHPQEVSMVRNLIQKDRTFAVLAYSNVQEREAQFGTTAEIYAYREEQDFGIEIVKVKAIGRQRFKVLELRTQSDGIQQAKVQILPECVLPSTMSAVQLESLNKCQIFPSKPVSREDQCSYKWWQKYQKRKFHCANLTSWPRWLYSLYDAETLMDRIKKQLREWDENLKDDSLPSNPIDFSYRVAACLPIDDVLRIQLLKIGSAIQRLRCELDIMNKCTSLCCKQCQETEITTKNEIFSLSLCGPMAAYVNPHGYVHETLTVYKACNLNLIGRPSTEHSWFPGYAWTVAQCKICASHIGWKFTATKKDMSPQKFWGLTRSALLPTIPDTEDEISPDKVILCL

Test [14] concerns NCI-H226. The test is described as follows: Downregulation of AMOTL2 gene expression in human NCI-H226 cells incubated for 8 hrs by RT-qPCR analysis. In kind it is functional, cell-based. The following applies: dose 0.5-1 µM. An outline of the steps: as §2
Test [15] addresses Protein cereblon/Transcriptional enhancer factor TEF-1 (Homo sapiens) (UniProt P28347+Q96SW2). The test is described as follows: Protac activity at CRBN (unknown origin) /Flag-tagged TEAD1 (unknown origin) transfected in HEK293T cells at 9.75 to 1000 nM pretreated with cycloheximide for 2 hrs followed by compound addition and measured after 24 hrs by Western blot analysis. In kind it is cell-based. The following applies: dose 9.75-1000 nM. An outline of the steps:
as §4

Test [16] deals with NCI-H226. Kind of test: Downregulation of NPPB gene expression in human NCI-H226 cells incubated for 8 hrs by RT-qPCR analysis. The following applies: dose 0.5-1 µM. In kind it is functional, cell-based. An outline of the steps:
as §2

In test [17] the target is T1, Protein cereblon-TEAD (Homo sapiens). Kind of test: Protac activity at CRBN/TEAD in human NCI-H226 cells at 1 uM preincubated with MG132 for 1 hr followed by compound addition and measured after 8 hrs by Western blot analysis. In kind it is cell-based. In a few lines: as §3
For test [18] the target is unchanged. The test is described as follows: Protac activity at CRBN/TEAD in human NCI-H226 cells at 1 uM preincubated with VT107 for 1 hr followed by compound addition and measured after 8 hrs by Western blot analysis. In kind it is cell-based. In a few lines:
as §3

The target of test [19] is Protein cereblon/Programmed cell death protein 2 (Homo sapiens) (UniProt Q96SW2+Q16342). Kind of test: Protac activity at CRBN/PDCD2 in human NCI-H226 cells at 0.01 to 10 uM incubated for 24 hrs by Western blot analysis. In kind it is cell-based. The following applies: dose 0.01-10 µM. In a few lines:
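PDCD2 degradation in NCI-H226 cells after 24 h with compound at 0.01, 0.1, 1 and 10 μM, assessed by Western blot.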

T1 sequence (Q15562 whole entry partner): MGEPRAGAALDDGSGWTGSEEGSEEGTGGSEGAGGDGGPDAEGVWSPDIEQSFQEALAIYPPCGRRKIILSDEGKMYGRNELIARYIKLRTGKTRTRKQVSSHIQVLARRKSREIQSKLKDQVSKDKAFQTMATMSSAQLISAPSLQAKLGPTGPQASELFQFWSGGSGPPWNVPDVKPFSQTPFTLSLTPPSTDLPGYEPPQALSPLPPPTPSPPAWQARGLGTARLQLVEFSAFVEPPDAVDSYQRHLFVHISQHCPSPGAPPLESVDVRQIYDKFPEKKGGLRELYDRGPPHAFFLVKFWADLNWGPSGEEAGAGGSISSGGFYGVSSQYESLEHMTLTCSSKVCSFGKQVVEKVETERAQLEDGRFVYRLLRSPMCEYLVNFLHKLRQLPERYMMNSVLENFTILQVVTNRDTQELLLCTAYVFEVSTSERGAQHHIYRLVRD
T1 sequence (Q96SW2 whole entry partner): as the sequence (Q96SW2 whole entry, looked up) above
T1 sequence (Q99594 2-435 partner limits assumed): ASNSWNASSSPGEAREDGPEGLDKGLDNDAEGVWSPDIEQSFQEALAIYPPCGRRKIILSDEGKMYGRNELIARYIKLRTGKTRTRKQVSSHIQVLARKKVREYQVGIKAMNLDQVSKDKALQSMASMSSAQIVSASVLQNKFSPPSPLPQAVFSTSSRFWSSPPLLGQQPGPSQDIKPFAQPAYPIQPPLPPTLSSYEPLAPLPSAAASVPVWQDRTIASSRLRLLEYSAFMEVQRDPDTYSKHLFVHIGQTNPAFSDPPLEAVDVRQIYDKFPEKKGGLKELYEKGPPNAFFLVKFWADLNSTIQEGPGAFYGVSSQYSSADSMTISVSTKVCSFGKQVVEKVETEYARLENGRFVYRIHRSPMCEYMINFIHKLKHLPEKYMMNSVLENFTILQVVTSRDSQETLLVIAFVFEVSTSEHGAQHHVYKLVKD
T1 sequence (P28347 whole entry): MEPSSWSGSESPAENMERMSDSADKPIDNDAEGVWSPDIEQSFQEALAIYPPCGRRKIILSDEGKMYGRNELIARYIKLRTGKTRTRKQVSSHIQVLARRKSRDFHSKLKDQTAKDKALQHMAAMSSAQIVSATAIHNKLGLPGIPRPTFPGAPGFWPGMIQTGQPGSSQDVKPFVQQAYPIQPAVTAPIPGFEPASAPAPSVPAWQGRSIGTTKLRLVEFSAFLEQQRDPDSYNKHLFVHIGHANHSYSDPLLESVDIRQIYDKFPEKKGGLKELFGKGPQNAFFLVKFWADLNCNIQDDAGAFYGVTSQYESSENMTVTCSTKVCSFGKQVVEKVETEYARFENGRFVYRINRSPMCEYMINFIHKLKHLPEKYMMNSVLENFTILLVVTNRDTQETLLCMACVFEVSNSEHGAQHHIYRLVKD
T1 sequence (Q15561 whole entry partner): as the sequence (Q15561 whole entry, looked up) above
Protein cereblon/Transcriptional enhancer factor TEF-5 (Homo sapiens), sequence (Q96SW2 whole entry, looked up): as the sequence (Q96SW2 whole entry, looked up) above
Protein cereblon/Transcriptional enhancer factor TEF-5 (Homo sapiens), sequence (Q99594 whole entry, looked up): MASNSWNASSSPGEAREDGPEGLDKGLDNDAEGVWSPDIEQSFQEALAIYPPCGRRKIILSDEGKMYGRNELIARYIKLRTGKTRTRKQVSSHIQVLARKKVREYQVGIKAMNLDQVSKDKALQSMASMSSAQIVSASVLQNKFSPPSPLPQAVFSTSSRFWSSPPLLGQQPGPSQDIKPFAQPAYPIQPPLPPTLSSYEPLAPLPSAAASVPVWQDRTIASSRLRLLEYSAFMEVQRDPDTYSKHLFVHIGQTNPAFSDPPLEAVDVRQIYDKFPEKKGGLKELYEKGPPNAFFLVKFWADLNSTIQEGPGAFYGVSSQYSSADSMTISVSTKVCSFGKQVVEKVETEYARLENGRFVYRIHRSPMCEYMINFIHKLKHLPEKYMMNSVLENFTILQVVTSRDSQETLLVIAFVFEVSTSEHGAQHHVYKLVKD
Protein cereblon/Transcriptional enhancer factor TEF-4, sequence (Q96SW2 whole entry, canonical isoform): as the sequence (Q96SW2 whole entry, looked up) above
Protein cereblon/Transcriptional enhancer factor TEF-4, sequence (Q15562 whole entry, canonical isoform): as the sequence (Q15562 whole entry partner) above
Protein cereblon/Transcriptional enhancer factor TEF-1 (Homo sapiens), sequence (P28347 whole entry, looked up): as the sequence (P28347 whole entry) above
Protein cereblon/Transcriptional enhancer factor TEF-1 (Homo sapiens), sequence (Q96SW2 whole entry, looked up): as the sequence (Q96SW2 whole entry, looked up) above
Protein cereblon/Programmed cell death protein 2 (Homo sapiens), sequence (Q16342 whole entry, looked up): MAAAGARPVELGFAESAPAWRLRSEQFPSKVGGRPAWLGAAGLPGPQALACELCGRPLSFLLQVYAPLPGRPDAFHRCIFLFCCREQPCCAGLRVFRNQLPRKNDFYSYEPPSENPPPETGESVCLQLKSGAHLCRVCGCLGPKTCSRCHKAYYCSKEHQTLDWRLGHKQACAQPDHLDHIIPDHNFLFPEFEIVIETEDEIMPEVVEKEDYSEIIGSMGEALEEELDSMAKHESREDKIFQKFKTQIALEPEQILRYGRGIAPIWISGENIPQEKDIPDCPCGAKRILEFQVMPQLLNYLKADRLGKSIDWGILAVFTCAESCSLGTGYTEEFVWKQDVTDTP
Protein cereblon/Programmed cell death protein 2 (Homo sapiens), sequence (Q96SW2 whole entry, looked up): as the sequence (Q96SW2 whole entry, looked up) above

By IC50 is commonly meant the concentration that inhibits the measured activity by half. Lower therefore signals inhibition by little substance. `C[C@H](NC(=O)c1ccc2c(-c3ccc(C(F)(F)F)cc3)cccc2c1)c1cccc(NCCCCCCCCNc2cccc3c2C(=O)N(C2CCC(=O)NC2=O)C3=O)n1` (some centres undefined) showed an IC50 in the test on NCI-H226 [1] of 5.11 µM.
Still for that read-out and setting: next, `C[C@H](NC(=O)c1ccc2c(-c3ccc(C(F)(F)F)cc3)cccc2c1)c1cccc(NCCNc2cccc3c2C(=O)N(C2CCC(=O)NC2=O)C3=O)n1` (some centres undefined): 1.51 µM.
In the test with NCI-H226 [1], `C[C@H](NC(=O)c1ccc2c(-c3ccc(C(F)(F)F)cc3)cccc2c1)c1cccc(NCCOCCNc2cccc3c2C(=O)N(C2CCC(=O)NC2=O)C3=O)n1` (some centres undefined) had an IC50 of 0.34 µM.
On the same count and under the same terms, for `C[C@H](NC(=O)c1ccc2c(-c3ccc(C(F)(F)F)cc3)cccc2c1)c1cccc(NCCCCCCCNc2cccc3c2C(=O)N(C2CCC(=O)NC2=O)C3=O)n1` (some centres undefined) the value was 2.65 µM.
On the same count and under the same terms, for `C[C@H](NC(=O)c1ccc2c(-c3ccc(C(F)(F)F)cc3)cccc2c1)c1cccc(NCCOCCNc2ccc3c(c2)C(=O)N(C2CCC(=O)NC2=O)C3=O)n1` (some centres undefined) the value was 0.35 µM; for `C[C@H](NC(=O)c1ccc2c(-c3ccc(C(F)(F)F)cc3)cccc2c1)c1cccc(NCCCCCNc2cccc3c2C(=O)N(C2CCC(=O)NC2=O)C3=O)n1` (some centres undefined), 0.81 µM.
Consider `C[C@H](NC(=O)c1ccc2c(-c3ccc(C(F)(F)F)cc3)cccc2c1)c1cccc(NCCOCCOCCOCCNc2cccc3c2C(=O)N(C2CCC(=O)NC2=O)C3=O)n1` (some centres undefined), for which the result in test [2] was Active. For the same compound, in test [3], the Activity is 45.1%. The same compound displayed a DC50 on Protein cereblon-TEAD of 0.0397 µM. This compound also had a 50% inhibitory concentration (IC50) in the test on NCI-H226 [1] of 0.26 µM.
In the test with NCI-H226 [1], `C[C@H](NC(=O)c1ccc2c(-c3ccc(C(F)(F)F)cc3)cccc2c1)c1cccc(NCCCNc2cccc3c2C(=O)N(C2CCC(=O)NC2=O)C3=O)n1` (some centres undefined) gave an IC50 of 0.94 µM.
In general, Emax refers to the greatest response seen or fitted, relative to the assay's reference. For `C[C@H](NC(=O)c1ccc2c(-c3ccc(C(F)(F)F)cc3)cccc2c1)c1cccc(NCCOCCOCCNc2ccc3c(c2)C(=O)N(C2CCC(=O)NC2=O)C3=O)n1` (some centres undefined), the result (with NCI-H226 [4]; in [5]; in [7]; in [2]; with NCI-H226 [9]; in the test on NCI-H226 [10]) was Active. The result in the test on NCI-H226 [12], with NCI-H226 [14] and with NCI-H226 [16] was Active. The DC50 was found to be 0.0541 µM in test [6] and 0.0327 µM at Protein cereblon-TEAD. For the same compound, the result in test [8], in test [11], in test [13], in test [17], in test [18] and in test [19] was inactive. The Activity in test [3] is 42.4%. In addition, the IC50 was above 10 µM with NCI-H2452 and 0.21 µM with NCI-H226 [1]. The Emax in test [15] was found to be 40%.
`C[C@H](NC(=O)c1ccc2c(-c3ccc(C(F)(F)F)cc3)cccc2c1)c1cccc(N)n1` came in with a half-maximal inhibitory concentration (IC50) with NCI-H226 [1] of 0.03 µM.
As for `C[C@H](NC(=O)c1ccc2c(-c3ccc(C(F)(F)F)cc3)cccc2c1)c1cccc(NCCCCCCNc2cccc3c2C(=O)N(C2CCC(=O)NC2=O)C3=O)n1` (some centres undefined), the IC50 in the test on NCI-H226 [1] came to 1.15 µM.
As to `C[C@H](NC(=O)c1ccc2c(-c3ccc(C(F)(F)F)cc3)cccc2c1)c1cccc(NCCOCCOCCOCCNc2ccc3c(c2)C(=O)N(C2CCC(=O)NC2=O)C3=O)n1` (some centres undefined), the result in test [2] was Active. This compound registered an IC50 in the test with NCI-H226 [1] of 0.23 µM.
As for `C[C@H](NC(=O)c1ccc2c(-c3ccc(C(F)(F)F)cc3)cccc2c1)c1cccc(NCCOCCOCCNc2cccc3c2C(=O)N(C2CCC(=O)NC2=O)C3=O)n1` (some centres undefined), the result in test [2] was Active. In addition, inhibition in the test with NCI-H226 [1] was half-maximal at 0.29 µM (IC50).
For the compound `C[C@H](NC(=O)c1ccc2c(-c3ccc(C(F)(F)F)cc3)cccc2c1)c1cccc(NCCCCNc2cccc3c2C(=O)N(C2CCC(=O)NC2=O)C3=O)n1` (some centres undefined), the half-maximal inhibitory concentration (IC50) in the test with NCI-H226 [1] amounted to 1.18 µM.
